Calls of active or inactive are those of the source. No cut-off for these calls is given here.
Key:
Rattus norvegicus [1] = organism: Rattus norvegicus; assay: Concentration required for the maximal release of state 4 respiration of rat liver mitochondria using succinate as substrate; type: functional
How it was run: (§1)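 Rat liver mitochondria isolated by a prior method, about 0.7 mg/mL in most runs. Medium: 200 mM sucrose, 2 mM MgCl2, 1 mM EDTA, 10 mM potassium phosphate pH 7.2, 25 °C. Substrate 10 mM succinate plus rotenone 1 μg/mg protein. O2 uptake in state 4 followed by Clark electrode after compound addition. Value is the concentration giving maximal release of respiration.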

Rattus norvegicus [2] = organism: Rattus norvegicus; assay: Concentration required for the maximal release of state 4 respiration of rat liver mitochondria, relative to N'-Benzoyl-hydrazinecarbodithioic acid nonyl ester; type: functional, organism-based
Rattus norvegicus [3] = organism: Rattus norvegicus; assay: Concentration required for the maximal release of state 4 respiration of rat liver mitochondria using succinate as substrate; Inactive; type: functional; how it was run: as §1

CCCCCCCCCS/C(S)=N/NC(=O)C1CCCCC1
C100 (Rattus norvegicus [1]): 4.52 µM
RA (Rattus norvegicus [2]): 35

CCCCCCCCCSC(=S)N(C)NC(=O)c1ccccc1
C100 (Rattus norvegicus [1]): 40.3 µM
RA (Rattus norvegicus [2]): 6.9

CCCCCCCCCS/C(S)=N/N(C)C(=O)c1ccccc1
C100 (Rattus norvegicus [1]): 112 µM
RA (Rattus norvegicus [2]): 1.3

CCCCCCCCCS/C(S)=N/NC(=O)c1ccc(N(C)C)cc1
C100 (Rattus norvegicus [1]): 6.9 µM
RA (Rattus norvegicus [2]): 23

CCCCCCCCCS/C(S)=N/NC(=O)c1ccccc1
C100 (Rattus norvegicus [1]): 1.59 µM
RA (Rattus norvegicus [2]): 100

CCCCCCCCCS/C(S)=N/N=C/c1ccccc1
C100 (Rattus norvegicus [1]): 604 µM
RA (Rattus norvegicus [2]): 0.26

CCCCCCCCCS/C(S)=N/NC(=O)c1ccc(F)cc1
C100 (Rattus norvegicus [1]): 1.57 µM
RA (Rattus norvegicus [2]): 101

CCCCCCCCCS/C(S)=N/NC(=O)c1cccc2ccccc12
C100 (Rattus norvegicus [1]): 3.36 µM
RA (Rattus norvegicus [2]): 47

CCCCCCCCCS/C(S)=N/NC(=O)c1ccc(Cl)cc1
C100 (Rattus norvegicus [1]): 1.46 µM
RA (Rattus norvegicus [2]): 109

CCCCCCCCCS/C(S)=N/NC(C)=O
C100 (Rattus norvegicus [1]): 457 µM
RA (Rattus norvegicus [2]): 0.61

CCCCCCCCCSC(=S)NC(=O)c1ccccc1
C100 (Rattus norvegicus [1]): 27.9 µM
RA (Rattus norvegicus [2]): 5.7

CCCCCCCCCS/C(S)=N/NC(=O)c1ccc([N+](=O)[O-])cc1
C100 (Rattus norvegicus [1]): 1.27 µM
RA (Rattus norvegicus [2]): 125

CCCCCCCCCS/C(S)=N/NCc1ccccc1
C100 (Rattus norvegicus [1]): 8350 µM
RA (Rattus norvegicus [2]): 0.02

CCCCCCCCCS/C(S)=N/NC(=O)c1ccc(Cl)c(Cl)c1
C100 (Rattus norvegicus [1]): 1.93 µM
RA (Rattus norvegicus [2]): 82

CCCCCCCCCSC(=S)N(C)N(C)C(=O)c1ccccc1
C100 (Rattus norvegicus [3]): inactive
RA (Rattus norvegicus [2]): 0

CCCCCCCCCS/C(S)=N/Cc1ccccc1
C100 (Rattus norvegicus [1]): 360 µM
RA (Rattus norvegicus [2]): 0.44

CCCCCCCCCS/C(=N/N(C)C(=O)c1ccccc1)SC
C100 (Rattus norvegicus [3]): inactive
RA (Rattus norvegicus [2]): 0

CCCCCCCCCS/C(S)=N/NC(=O)c1ccc(OC)cc1
C100 (Rattus norvegicus [1]): 2.46 µM
RA (Rattus norvegicus [2]): 65

CCCCCCCCCS/C(=N/NC(=O)c1ccccc1)SC
C100 (Rattus norvegicus [1]): 30.1 µM
RA (Rattus norvegicus [2]): 9.3

CCCCCCCCCS/C(S)=N/Nc1ccccc1
C100 (Rattus norvegicus [1]): 1530 µM
RA (Rattus norvegicus [2]): 0.1

CCCCCCCCCS/C(S)=N/c1ccccc1
C100 (Rattus norvegicus [3]): inactive
RA (Rattus norvegicus [2]): 0

CCCCCCCCCS/C(S)=N/NC(=O)c1ccccn1
C100 (Rattus norvegicus [1]): 1.42 µM
RA (Rattus norvegicus [2]): 112

— ChEMBL document CHEMBL1122057, “Synthesis and structure--activity relationship of nonyl 3-acyldithiocarbazates and related compounds for uncoupling activities” (J Med Chem, 1982)
